Here are results for 1 molecule from ChEMBL document CHEMBL1145062, “Conformationally defined retinoic acid analogues. 5. Large-scale synthesis and mammary cancer chemopreventive activity for (2E,4E,6Z,8E)-8-(3',4'-dihydro-1'(2'H)-naphthalen-1'-ylidene)-3,7-dimethyl-2,4,6-octatrienoic acid (9cUAB30)” (2003).

The subject of assay [1] is Rattus norvegicus. The assay is described as follows: Anti cancer activity of compound was measured by weight of ovaries in gram per 100 g body weight of rat in 200 mg/kg diet after MNU intravenous injection. Type of assay: functional, Female gonad. The essentials: (§1)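 Female rats housed five per cage on 4% Teklad rodent diet; single intravenous MNU via jugular vein at 50 days of age. Retinoid mixed into diet (Patterson–Kelly liquid–solid blender; stability checked by HPLC) and fed continuously from 53 days of age; n = 20 per group; diet-only MNU control group. Weighed weekly; body weight and liver, uterus, ovary weights (g per 100 g body weight) taken at study end.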

The subject of assay [2] is Rattus norvegicus. As to the kind of experiment: Anti cancer activity of compound was measured by weight of liver in gram per 100 g body weight of rat in 200 mg/kg diet after MNU intravenous injection. The format is functional. The essentials: as §1
Assay [3] deals with Rattus norvegicus. As to the kind of experiment: Anti cancer activity of compound was measured by weight of liver in gram per 100 g body weight of rat in 100 mg/kg diet after MNU intravenous injection. The format is functional. The essentials:
as §1

Assay [4] concerns Rattus norvegicus. As to the kind of experiment: Anti cancer activity of compound was measured by weight of uterus in gram per 100 g body weight of rat in 200 mg/kg diet after MNU intravenous injection. Type of assay: functional. The essentials: as §1
Assay [5] relates to Rattus norvegicus. The assay is described as follows: Anti cancer activity of compound was measured by weight of ovaries in gram per 100 g body weight of rat in 100 mg/kg diet after MNU intravenous injection. Type of assay: functional, Female gonad. The essentials: as §1
The subject of assay [6] is Rattus norvegicus. The assay is described as follows: Anti cancer activity of compound was measured by final body weight(g) of rat in 200 mg/kg diet after MNU intravenous injection. The format is functional. The essentials: as §1
In assay [7] the test system is Rattus norvegicus. As to the kind of experiment: Anti cancer activity of compound was measured by final body weight(g) of rat in 100 mg/kg diet after MNU intravenous injection. The format is functional. The essentials:
as §1

Assay [8] concerns Rattus norvegicus. The assay is described as follows: Anti cancer activity of compound was measured by weight of uterus in gram per 100 g body weight of rat in 100 mg/kg diet after MNU intravenous injection. Type of assay: functional. In outline:
as §1

Take `CC(=C\C=C\C(C)=C\C(=O)O)/C=C1\CCCc2ccccc21`: the Organ weight came out at 0.052 g with Rattus norvegicus [1]; 3.11 g with Rattus norvegicus [2]; 2.96 g in the assay with Rattus norvegicus [3]; 0.21 g with Rattus norvegicus [4]; 0.046 g in the assay with Rattus norvegicus [5]; 0.16 g in the assay with Rattus norvegicus [8]. The Body weight is 272 g in the assay with Rattus norvegicus [6] and 271 g in the assay with Rattus norvegicus [7].
